{"data": "Published values pooled from the literature", "mode": "inhibitor", "ache": "Acetylcholinesterase (ache, Electrophorus electricus, UniProt O42275)", "Sialidase-4": "Sialidase-4 (Homo sapiens, UniProt Q8WWR8)", "ALOX15": "Polyunsaturated fatty acid lipoxygenase ALOX15 (ALOX15, Homo sapiens, UniProt P16050)", "note": "Lines come from different studies, so protocols differ."}
{"SMILES": "c1ccc(Cn2cc(COc3ccc(-c4nnc(-c5ccccc5)o4)cc3)nn2)cc1", "target": "ache", "assay": "enzyme activity, Ellman", "IC50 [µM]": "> 100"}
{"SMILES": "CC(C)(C)NC(=O)N[C@H]1[C@H]([C@H](O)[C@H](O)CO)OC(C(=O)O)=C[C@@H]1O", "target": "Sialidase-4", "assay": "enzyme activity", "IC50 [µM]": "> 500"}
{"SMILES": "O=C(N1CCC2(CC1)C[C@H](CN1CCCCS1(=O)=O)CCO2)C1(c2ccccc2)CCCC1", "target": "ATP-dependent RNA helicase DDX3X (DDX3X, Homo sapiens, UniProt O00571)", "assay": "ATPase activity", "IC50 [µM]": "> 50"}
{"SMILES": "CCN(C)C(=O)Oc1ccc(CCC(=O)N2CCc3ccccc3C2)cc1OC", "target": "ache", "assay": "enzyme activity, Ellman", "IC50 [µM]": 10.6}
{"SMILES": "COc1ccc(/C=C/C(=O)N2CCCC(NC(=O)OC(C)(C)C)C2)cc1OC (centres unmarked)", "target": "ache", "assay": "enzyme activity, Ellman", "IC50 [µM]": "> 50"}
{"SMILES": "COc1ccc(-c2nnc(-c3ccc(OCc4cn(Cc5ccc(Br)cc5)nn4)cc3)o2)cc1", "target": "ache", "assay": "enzyme activity, Ellman", "IC50 [µM]": "> 100"}
{"SMILES": "CCOC(=O)c1ccccc1-c1c2ccc(=O)cc-2oc2cc(OCCCNc3c(C4CCCCCC4)nc4ccccn34)ccc12", "target": "ALOX15", "assay": "enzyme activity, absorbance", "IC50 [µM]": "> 100"}
{"SMILES": "CC(C)(C)CN[C@H]1[C@H]([C@H](O)[C@H](O)CO)OC(C(=O)O)=C[C@@H]1O", "target": "Sialidase-4", "assay": "enzyme activity", "IC50 [µM]": 40}
{"SMILES": "CCOC(=O)c1ccccc1-c1c2ccc(=O)cc-2oc2cc(OCCCNc3c(-c4ccc(OC(C)=O)cc4)nc4ccccn34)ccc12", "target": "ALOX15", "assay": "enzyme activity, absorbance", "IC50 [µM]": "> 100"}
{"SMILES": "O=C(O)C1=C[C@H](O)[C@@H](NCc2ccc(-c3ccccc3)cc2)[C@H]([C@H](O)[C@H](O)CO)O1", "target": "Sialidase-4", "assay": "enzyme activity", "IC50 [µM]": 260}
{"SMILES": "CCOC(=O)c1ccccc1-c1c2ccc(=O)cc-2oc2cc(OCCCNc3c(-c4ccc5ccccc5c4)nc4ccccn34)ccc12", "target": "ALOX15", "assay": "enzyme activity, absorbance", "IC50 [µM]": "> 100"}
{"SMILES": "CCN(C)C(=O)Oc1ccc(CCC(=O)N(CC)Cc2ccccc2)cc1OC", "target": "ache", "assay": "enzyme activity, Ellman", "IC50 [µM]": 13.8}
{"SMILES": "CCCCCCCCCC(=O)N[C@@H](CCCN=C(N)N)C(=O)N[C@H](C(=O)N[C@@H](CCCCN)C(=O)N[C@@H](CCCN=C(N)N)C(=O)CCl)C(C)C", "target": "Furin (FURIN, Homo sapiens, UniProt P09958)", "assay": "enzyme activity", "IC50 [µM]": 0.00296}
{"SMILES": "CCCCCCN[C@H]1[C@H]([C@H](O)[C@H](O)CO)OC(C(=O)O)=C[C@@H]1O", "target": "Sialidase-4", "assay": "enzyme activity", "IC50 [µM]": "> 500"}
{"SMILES": "Fc1ccc(Cn2cc(COc3ccc(-c4nnc(-c5ccccc5)o4)cc3)nn2)cc1", "target": "ache", "assay": "enzyme activity, Ellman", "IC50 [µM]": "> 100"}
{"SMILES": "COc1cc(/C=C/C(=O)NC2CCN(Cc3ccccc3)CC2)ccc1OC(=O)N1CCCC1", "target": "ache", "assay": "enzyme activity, Ellman", "IC50 [µM]": 3.1}
{"SMILES": "CC(C)Cc1cn([C@H]2[C@H]([C@H](O)[C@H](O)CO)OC(C(=O)O)=C[C@@H]2O)nn1", "target": "Sialidase-4", "assay": "enzyme activity", "IC50 [µM]": "> 500"}
